Results from article PMC8777244 (Biochemistry and Biophysics Reports, 2022).
One block for each molecule: values may come before it.

How the values were obtained:
[1] = test system: CaM; test: CaM binding to DHs by isothermal titration calorimetry; conditions: for Heat enthalpy change relative to DH665-719: fold of DH665-719 enthalpy
[2] = test system: CaM; test: CaM interaction by size-exclusion chromatography; type: binding
Summary of the method: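 HPLC size-exclusion used a Shodex KW802.5 column at 1.0 mL/min with 280 nm detection. Buffer was Tris, pH 7.5, with 0.2 M NaCl (range 0.2–0.5 M) plus 2 mM Ca²⁺ or 1 mM EDTA. Samples were filtered through 0.45 μm. MBP-DH constructs, alone or mixed with CaM or Dansyl-CaM, were compared with BSA. Collected fractions were assayed for Dansyl fluorescence.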

[3] = Solubility of DH proteins in bacterial expression; type: physicochemical; conditions: E. coli expression
[4] = Size-exclusion chromatography, oligomeric states; type: physicochemical
Summary of the method: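 HPLC gel filtration of amylose-purified MBP-fused NOX5 dehydrogenase domain, run against CaM and BSA references. Column equilibrated in Tris pH 7.5 (50 mM per figure legends, 20 mM per methods) with 0.2 M NaCl (0.2–0.5 M range), plus 2 mM Ca²⁺ or 1 mM EDTA. Runs at 1.0 mL/min with 280 nm detection. 2 M urea added to partially dissociate oligomers. Species assigned by elution time.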

[5] = Dynamic light scattering; type: physicochemical
Summary of the method: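 DLS was run on a DynaPro NanoStar. Samples at 1 mg/mL in 50 mM Tris, pH 7.5, were filtered through 0.45 then 0.1 μm and equilibrated 2 min at 25 °C. Acquisition was 5 s, with minimum peak intensity 1% and correlation cut-offs of 0.5 and 100,000 μs. Ten autocorrelation functions were averaged and fitted to decaying exponentials for the diffusion coefficient. Rh was calculated assuming spheres.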

[6] = 1 mg/mL, 50 mM Tris, pH 7.5, 25 °C

Stoichiometry, ITC CaM/DH ([1]; CaM (titrant) into DH (near 2 μM), 50 mM Tris, pH 7.5, 2 mM Ca^2+, 25 °C, MBP-fused DH): 1.18 ± 0.05
Heat enthalpy change relative to DH665-719 [1]: approximately double
B1: DH528-719: MBP-fused truncated Nox5 dehydrogenase domain residues 528–719 (∼62 kDa) (protein)
chain: PTRRIFASEHAVLIGAGIGITPFASILQSIMYRHQKRKHTCPSCQHSWIEGVQDNMKLHKVDFIWINRDQRSFEWFVSLLTKLEMDQAEEAQYGRFLELHMYMTSALGKNDMKAIGLQMALDLLANKEKKDSITGLQTRTQPGRPDWSKVFQKVAAEKKGKVQVFFCGSPALAKVLKGHCEKFGFRFFQENF
modifications: left off: MBP, N-terminal, kept
Share of D-CaM in DH fractions ([2]; equal amounts of D-CaM and DH528-719, Ca^2+): approximately half
Solubility [3]: most soluble

Stoichiometry nCaM/DH, ITC at high DH concentration ([1]; CaM into 20–50 μM DH, Ca^2+, low value attributed to DH degradation): lower than 1
Heat enthalpy change relative to DH665-719 [1]: approximately double
B2: DH605-719: MBP-fused truncated Nox5 dehydrogenase domain residues 605–719, contains REFBD and CMBD sequences (protein)
chain: SLLTKLEMDQAEEAQYGRFLELHMYMTSALGKNDMKAIGLQMALDLLANKEKKDSITGLQTRTQPGRPDWSKVFQKVAAEKKGKVQVFFCGSPALAKVLKGHCEKFGFRFFQENF
modifications: left off: MBP, N-terminal, kept

Heat enthalpy change relative to DH665-719 [1]: approximately double
B3: DH584-719: MBP-fused truncated Nox5 dehydrogenase domain residues 584–719 (56 kDa) (protein)
chain: KLHKVDFIWINRDQRSFEWFVSLLTKLEMDQAEEAQYGRFLELHMYMTSALGKNDMKAIGLQMALDLLANKEKKDSITGLQTRTQPGRPDWSKVFQKVAAEKKGKVQVFFCGSPALAKVLKGHCEKFGFRFFQENF
modifications: left off: MBP, N-terminal, kept
SEC elution time, major peak ([4]; 50 mM Tris, pH 7.5, 0.2 M NaCl): 6.7 min
SEC elution time, very minor peak (monomer) ([4]; 50 mM Tris, pH 7.5, 0.2 M NaCl): ~9.5 min
SEC elution time, monomer, 2 M urea ([4]; 2 M urea, 50 mM Tris, pH 7.5, 0.2 M NaCl, Species 1): 9.52 min
SEC elution time, dimer, 2 M urea ([4]; 2 M urea, 50 mM Tris, pH 7.5, 0.2 M NaCl, Species 2): 8.02 min
SEC elution time, trimer, 2 M urea ([4]; 2 M urea, 50 mM Tris, pH 7.5, 0.2 M NaCl, Species 3 (∼168 kDa)): 7.25 min
SEC elution time, tetramer, 2 M urea ([4]; 2 M urea, 50 mM Tris, pH 7.5, 0.2 M NaCl, Species 4 (∼224 kDa)): 6.71 min
Dominant oligomer, high ionic strength ([4]; >0.25 M NaCl): favors trimer formation
Effect of DTT and Ca^2+ on HPLC profile ([4]; reducing agent DTT and Ca^2+ ions): did not affect its HPLC profile
Effect of CaM on DH oligomer ([2]; CaM binding, Ca^2+): the dimer disappeared
Decay of autocorrelation function [5, 6]: > 100 μs
Hydrodynamic radius (Rh) [5, 6]: 8.3 nm
Poly-distribution (%pd) [5, 6]: 42.5%
Estimated average molecular weight (DLS) ([5]; Raleigh sphere assumption, qualitative): ~450 kDa
